Experiments:
[1] = target: T1, Prostaglandin D2 receptor 2 (Homo sapiens, UniProt Q9Y5Y4); experiment: Displacement of [3H]PGD2 from human CRTH2 receptor
T1 sequence (Q9Y5Y4 whole entry): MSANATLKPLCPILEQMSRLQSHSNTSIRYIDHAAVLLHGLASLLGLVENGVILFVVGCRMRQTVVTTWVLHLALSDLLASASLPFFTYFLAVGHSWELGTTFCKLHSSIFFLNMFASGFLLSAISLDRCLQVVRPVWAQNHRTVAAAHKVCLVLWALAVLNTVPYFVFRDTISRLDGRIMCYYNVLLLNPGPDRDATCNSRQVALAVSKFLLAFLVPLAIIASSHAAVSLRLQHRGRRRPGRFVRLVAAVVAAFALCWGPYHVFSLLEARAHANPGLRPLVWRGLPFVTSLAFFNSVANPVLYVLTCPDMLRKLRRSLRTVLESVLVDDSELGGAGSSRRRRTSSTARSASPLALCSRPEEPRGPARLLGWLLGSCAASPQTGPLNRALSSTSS
Outline: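 Radioligand binding with ³H-PGD₂ as the labelled ligand; IC₅₀ reported as mean of n >2 measurements.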

[2] = Lipophilicity, log D of the compound at pH 7.4; settings: buffer
[3] = Intrinsic clearance in rat hepatocytes assessed as per 1 x 10^6 cells
[4] = Inhibition of human recombinant aldose reductase 2 after 15 mins by spectrophotometry analysis
[5] = target: Cytochrome P450 2C9 (Homo sapiens, UniProt P11712); experiment: Inhibition of CYP2C9; type: ADME
Sequence of Cytochrome P450 2C9 (P11712 whole entry): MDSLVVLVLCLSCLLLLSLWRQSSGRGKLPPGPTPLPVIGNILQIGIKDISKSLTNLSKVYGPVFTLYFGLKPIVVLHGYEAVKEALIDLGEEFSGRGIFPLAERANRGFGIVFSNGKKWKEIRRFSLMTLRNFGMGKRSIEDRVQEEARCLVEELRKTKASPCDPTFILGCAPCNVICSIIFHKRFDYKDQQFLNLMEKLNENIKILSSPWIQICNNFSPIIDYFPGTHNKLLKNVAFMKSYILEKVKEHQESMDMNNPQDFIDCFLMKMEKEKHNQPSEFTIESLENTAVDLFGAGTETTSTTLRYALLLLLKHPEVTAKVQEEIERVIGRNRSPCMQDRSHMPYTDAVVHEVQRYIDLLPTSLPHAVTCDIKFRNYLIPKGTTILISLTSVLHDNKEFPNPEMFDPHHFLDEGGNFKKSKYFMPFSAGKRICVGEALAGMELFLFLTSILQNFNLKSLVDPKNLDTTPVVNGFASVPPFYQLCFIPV

[6] = target: Aldehyde reductase AKR1A1 (Homo sapiens); experiment: Inhibition of human recombinant aldose reductase 1 after 15 mins by spectrophotometry analysis
[7] = species on record: Homo sapiens; experiment: Selectivity ratio of IC50 for human recombinant aldose reductase 1 to IC50 for human CRTh2 receptor
Outline: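 Ratio of two IC50s from separate assays. […] ALR1 activity was followed at […] as NADPH oxidation, at 22 °C. All reagents except NADPH were preincubated 15 min before NADPH started the reaction. Initial linear rates were corrected for non-enzymatic NADPH oxidation, and % inhibition was taken against no-compound control.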

[8] = target: T1, Prostaglandin D2 receptor 2; experiment: Antagonist activity at human CRTh2 receptor expressed in HEK cells assessed as inhibition of PGD2-induced calcium flux; type: functional, cell-based, HEK293
[9] = target: Aldo-keto reductase family 1 member B1 (Rattus norvegicus, UniProt P07943); experiment: Inhibition of rat aldose reductase
[10] = Volume of distribution at steady state in Sprague-Dawley rat at 1 mg/kg, iv; type: ADME, organism-based; set-up: dose 1 mg/kg, route intravenous; settings: in vivo, read-out: Vdss
[11] = Oral bioavailability in Sprague-Dawley rat at 3 mg/kg; type: ADME, organism-based; settings: in vivo
[12] = Half life in Sprague-Dawley rat at 1 mg/kg, iv; type: ADME, organism-based; set-up: dose 1 mg/kg, route intravenous; settings: in vivo
[13] = Clearance in Sprague-Dawley rat at 1 mg/kg, iv; type: ADME, organism-based; set-up: dose 1 mg/kg, route intravenous; settings: in vivo
[14] = Oral bioavailability in Sprague-Dawley rat at 4 mg/kg; type: ADME, organism-based; settings: in vivo

Structure (SMILES) | IC50 [1] | logD [2] | hepatocyte CLint [3] | IC50 [4] | further results
CNC(=O)c1cccc2c1c(Sc1ccc(Cl)cc1)c(C)n2CC(=O)O | 45 nM | -0.9 | < 3 µL/min/1e6 cells |  | 
COc1cccc(S(=O)(=O)c2c(C)n(CC(=O)O)c3ccc(C)cc23)c1 | 71 nM | -0.4 | 14 µL/min/1e6 cells | 724 nM | IC50 [6]: 115 nM; Ratio IC50 [7]: < 20
Cc1c(Sc2ccc(Cl)cc2)c2cc(Cl)ccc2n1C(C)C(=O)O (stereo unspecified) | 501 nM |  |  |  | 
Cc1c(Sc2ccc(Cl)cc2)c2cccc(Cl)c2n1CC(=O)O | 60 nM | 2 | 75 µL/min/1e6 cells | 11200 nM | 
CCN(C(C)=O)c1cccc2c1c(Sc1ccc(Cl)cc1)c(C)n2CC(=O)O |  | 1.6 |  |  | 
Cc1c(Sc2ccc(Cl)cc2)c2ccc(S(C)(=O)=O)cc2n1CC(=O)O | 159 nM | 0.8 | < 3 µL/min/1e6 cells |  | 
CC(=O)Nc1ccc2c(c1)c(Sc1ccc(Cl)cc1)c(C)n2CC(=O)O | 56 nM | 0.2 | 8 µL/min/1e6 cells |  | 
Cc1ccc2c(c1)c(S(=O)(=O)c1ccc(Cl)cc1)c(C)n2CC(=O)O | 26 nM | 0.1 |  | 6310 nM | 
Cn1c(CC(=O)O)c(Sc2ccccc2)c2ccccc21 | 794 nM |  |  |  | 
Cc1ccc2c(c1)c(S(=O)(=O)c1cccc(Cl)c1)c(C)n2CC(=O)O | 79 nM |  |  |  | 
Cc1c(Sc2ccc(Cl)cc2)c2c(Cl)cccc2n1CC(=O)O | 25 nM | 2.2 |  | 5010 nM | IC50 [6]: 1780 nM
Cc1c(Sc2ccc(Cl)cc2)c2c(Cl)nccc2n1CC(=O)O | 32 nM | 0.9 |  |  | 
Cc1c(Sc2ccc(Cl)cc2)c2ccc(Cl)cc2n1CC(=O)O | 42 nM | 2.5 | 64 µL/min/1e6 cells | 2000 nM | 
O=C(O)Cn1cc(Sc2ccc(Cl)cc2)c2cc(Cl)ccc21 | 89 nM |  |  |  | 
CCS(=O)(=O)Nc1cccc2c1c(Oc1ccc(Cl)cc1)c(C)n2CC(=O)O | 36 nM |  |  |  | 
Cc1c(Sc2ccc(Cl)cc2)c2cc(Cl)ccc2n1Cc1nnn[nH]1 | 1470 nM |  |  |  | 
Cc1ccc2c(c1)c(S(=O)(=O)c1ccccc1Cl)c(C)n2CC(=O)O | 178 nM |  | 21 µL/min/1e6 cells |  | 
Cc1ccc2c(c1)c(S(=O)(=O)c1c(Cl)cccc1Cl)c(C)n2CC(=O)O | 126 nM |  |  |  | 
Cc1c(Sc2ccc(Cl)cc2)c2cc(S(C)(=O)=O)ccc2n1CC(=O)O | 71 nM | 0.5 |  |  | 
Cc1ccc2c(n1)c(Sc1ccc(Cl)cc1)c(C)n2CC(=O)O | 56 nM | 0.4 |  |  | 
Cc1ccc2c(c1)c([S+]([O-])c1ccc(Cl)cc1)c(C)n2CC(=O)O (stereo unspecified) | 1000 nM | 0.1 | < 5 µL/min/1e6 cells |  | 
Cc1c(Sc2ccc(Cl)cc2)c2cc(Cl)c(C#N)cc2n1CC(=O)O | 178 nM |  | 29 µL/min/1e6 cells |  | 

Now from value to compound, other results behind:

IC50 [1] | logD [2] | hepatocyte CLint [3] | IC50 [4] | Structure (SMILES) | further results
0.6 nM | 0 | 12 µL/min/1e6 cells |  | Cc1c(Sc2ccc(Cl)cc2)c2c(-c3cnccn3)cccc2n1CC(=O)O | 
1.4 nM | -0.1 | 7 µL/min/1e6 cells | > 10000 nM | Cc1ccc2c(c1)c(Sc1ccc(S(C)(=O)=O)cc1)c(C)n2CC(=O)O | IC50 [5]: 5200 nM
11 nM | 2.3 |  |  | Cc1c(Oc2ccc(Cl)cc2)c2cc(C(F)(F)F)ccc2n1CC(=O)O | 
11 nM | 0.6 |  |  | Cc1c(Sc2ccc(Cl)cc2)c2c(S(C)(=O)=O)cccc2n1CC(=O)O | 
5 nM | 1.3 | < 3 µL/min/1e6 cells |  | Cc1c(Oc2ccc(Cl)cc2)c2cc(F)ccc2n1CC(=O)O | 
6.1 nM | 1.6 | 6 µL/min/1e6 cells | 4730 nM | Cc1c(Sc2ccc(Cl)cc2)c2c(C#N)c(Cl)ccc2n1CC(=O)O | IC50 [6]: 2240 nM
7.9 nM | -0.8 |  | > 5840 nM | Cc1c(S(=O)(=O)c2ccc(Cl)cc2)c2c(NS(C)(=O)=O)cccc2n1CC(=O)O | IC50 [6]: 63 nM
3.5 nM | 3.7 |  | 4470 nM | Cc1c(Sc2ccc(Cl)cc2)c2cc(-c3ccccc3)ccc2n1CC(=O)O | IC50 [6]: 1780 nM
7.1 nM | -0.2 | < 3 µL/min/1e6 cells |  | Cc1c(S(=O)(=O)c2ccc(Cl)cc2)c2cc(F)ccc2n1CC(=O)O | 
15 nM |  | 18 µL/min/1e6 cells |  | Cc1ccc2c(c1)c(Sc1ccc(Cl)cc1)c(C)n2CC(=O)O | IC50 [8]: 87 nM; IC50 [5]: 800 nM
1.3 nM | 2.2 |  | 3550 nM | Cc1c(F)ccc2c1c(Sc1ccc(Cl)cc1)c(C)n2CC(=O)O | IC50 [6]: 2240 nM
20 nM |  |  |  | Cc1ccc2c(c1)c(Sc1ccccc1)c(C)n2CC(=O)O | IC50 [8]: 25 nM; IC50 [9]: 157 nM
3.5 nM | -1 | 8 µL/min/1e6 cells |  | Cc1c(Oc2ccc(Cl)cc2)c2c(NS(C)(=O)=O)cccc2n1CC(=O)O | Vd [10]: 1.7 L/kg; bioavailability [11]: > 46%; half-life [12]: 1.4 h; clearance [13]: 20 mL/min/kg
3.5 nM |  |  |  | Cc1c(Sc2ccc(Cl)cc2)c2c(-c3nccs3)cccc2n1CC(=O)O | 
4 nM |  | 14 µL/min/1e6 cells |  | Cc1c(Oc2ccc(Cl)cc2)c2c(-c3ccccc3)cccc2n1CC(=O)O | 
7.1 nM | 1 | 24 µL/min/1e6 cells | 251 nM | COc1ccc(Sc2c(C)n(CC(=O)O)c3ccc(C)cc23)cc1 | IC50 [6]: 282 nM
2.6 nM | 1.7 | 24 µL/min/1e6 cells | 11200 nM | Cc1ccc2c(c1)c(Sc1ccccc1Cl)c(C)n2CC(=O)O | 
3.5 nM | 0.3 |  | > 10000 nM | CCS(=O)(=O)c1ccc(Oc2c(C)n(CC(=O)O)c3ccc(C(F)(F)F)cc23)cc1 | IC50 [6]: 3980 nM
1.8 nM | 0.2 | 6 µL/min/1e6 cells | > 5310 nM | Cc1c(Sc2ccc(Cl)cc2)c2c(NS(C)(=O)=O)cccc2n1CC(=O)O | Vd [10]: 1.1 L/kg; bioavailability [14]: 42%; half-life [12]: 1.7 h; clearance [13]: 11 mL/min/kg; IC50 [5]: 10000 nM
1.6 nM | 1.8 | 19 µL/min/1e6 cells | > 7940 nM | Cc1c(Sc2ccc(Cl)cc2)c2cc(F)ccc2n1CC(=O)O | IC50 [6]: 3160 nM
3 nM | 1.9 | 31 µL/min/1e6 cells | 3160 nM | Cc1ccc2c(c1)c(Sc1cccc(Cl)c1)c(C)n2CC(=O)O | 
13 nM |  |  |  | Cc1c(Sc2ccc(Cl)cc2)c2cc(Cl)ccc2n1CC(=O)O | IC50 [8]: 35 nM
7.1 nM | 0.4 | < 1 µL/min/1e6 cells | 4470 nM | CC(=O)Nc1cccc2c1c(S(=O)(=O)c1ccc(Cl)cc1)c(C)n2CC(=O)O | Vd [10]: 0.2 L/kg; bioavailability [11]: < 10%; half-life [12]: 0.9 h; IC50 [6]: 708 nM; clearance [13]: 4 mL/min/kg; Ratio IC50 [7]: 100
1 nM | 2.6 | 25 µL/min/1e6 cells |  | Cc1c(Sc2ccc(Cl)cc2)c2c(-c3ccccc3)cccc2n1CC(=O)O | 
18 nM | -1.4 |  |  | CC(=O)Nc1cccc2c1c(Oc1ccc(Cl)cc1)c(C)n2CC(=O)O | 
